RAM inhibit: blocks the yeast RAM network; S. cerevisiae dse1pr::URA3 reporter, 5-FOA growth OD615, 2 d; analog-sensitive cbk1-as2 kinase mutant strain; inhibition, % at 50 µM; 190,000 compounds, 1.8% hits;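 active means inhibition above a set limit, 3 SD over mean compound inhibition, cut at about 8.4% in these data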;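 further: 0% = DMSO-only wells with no growth and 100% = 10 µM 1-NA-PP1 full growth; inhibition rescues growth on 5-FOA so higher OD means more RAM inhibition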
b-catenin transl: alters nuclear translocation of beta-catenin in HeLa cells. 190,000 compounds, 0.3% hits. nuclear translocation activity, % at 5 µM. immunofluorescence imaging;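 active means nuclear translocation activity above 50% at 5 µM, with a well cell count of 50 or more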;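 further: per-cell ratio of nuclear to cytoplasmic median beta-catenin stain intensity; plate controls were DMSO negative control for no effect and GSK-3 inhibitor IX positive control for full effect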
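Read-out: Nuclear/cytoplasmic beta-catenin signal ratio, % activation | Assay system: Human HeLa cell line | Times: 24 h compound exposure at 37°C, 5% CO2 | Signal: Fluorescence imaging of beta-catenin antibody stain plus DAPI | Dosing: 5 µM primary, 0.02–20 µM confirmation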
BB579 growth dn: chemicals that inhibit yeast BB579 growth in restrictive medium (lifespan-shortening candidates); inhibition, % at 10 µM; 140,000 compounds, 0.51% hits; S. cerevisiae BB579 growth, OD615, 48 h;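 active means inhibition above a set limit, 3 SD over the mean compound inhibition, cut at about 44% in these data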
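Test system: DeaD yeast strain BB579 / Buffer or medium: restrictive glucose-based CSMM-D medium / Doses: single 10 µM dose / Schedule: 4 h cell preincubation, 48 h compound exposure, 30 °C humidified / Technique: culture absorbance at 615 nm / Controls: amphotericin B positive control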
MT stabilizer: microtubule stabilization, imaging screen; HeLa tubulin immunostaining HCS, 24 h; share of cells brighter than vehicle mean+2SD; % tubulin-high responders, % at 10 µM; 200,000 compounds, 0.83% hits; AID 2205;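 active means plate Z-score above 3 for both tubulin-high and condensed-nucleus cell shares, with cell loss under 80%, at 10 µM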;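 further: anti alpha tubulin signal scored within the nucleus-defined area of each cell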
HMGR II inh: inhibitors of class II HMG-CoA reductase from Enterococcus faecalis; AID 1066; purified E. faecalis HMGR, NADPH absorbance 340 nm kinetic; 190,000 compounds, 0.41% hits; inhibition, % at 10 µM;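 active means inhibition above a set limit, the median over all tested compounds plus 3 SD, cut at about 9.5% in these data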;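 further: enzyme runs in reverse so mevalonate oxidation gives rising NADPH absorbance; 0% = complete reaction with DMSO and 100% = background rate lacking mevalonate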
Yeast life ext: yeast lifespan extension; S. cerevisiae growth with nicotinamide, OD615; deaD strain in restrictive glucose medium; inhibition of the nicotinamide effect, % at 10 µM; 130,000 compounds, 0.68% hits; AID 775;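 active means inhibition above a set limit, placed 3 SD over the median of all compounds, cut at about 26% in these data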;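 further: 0% = nicotinamide-treated wells and 100% = cells grown without nicotinamide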
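Measured by: optical density (absorbance) at 615 nm; System: modified budding yeast, DeaD strain; Medium: restrictive CSMM-D dextrose medium; Timing: 4 h preincubation then 48 h treatment at 30 °C.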
* marks the source's active call; other numbers are inactive results; . = no result shown. An excerpt weighted towards active compounds, which were near 3.5% of everything screened.

SMILES | RAM inhibit | b-catenin transl | BB579 growth dn | MT stabilizer | HMGR II inh | Yeast life ext
O=C(N/N=C/c1ccccc1C(=O)O)c1cc(-c2ccc3c4c(cccc24)CC3)n[nH]1 | 7 | -2 | . | 4 | 13* | .
COc1ccc(NC(=O)c2ccccc2N(Cc2ccccc2)S(C)(=O)=O)cc1OC | 0 | 2 | . | 3 | 10* | .
CCC(=O)c1ccc(OCc2ccc(C(=O)c3ccccc3)cc2)cc1 | 3 | 1 | . | 6 | 1 | .
CCc1ccc(NC(=O)CSC2=C(C#N)C(c3ccco3)C3=C(CCCC3=O)N2)cc1 (stereo not drawn) | 3 | -6 | -34 | 5 | -3 | -9
COc1cc2c(cc1OC)CN(C(=O)/C=C/c1cccs1)CC2 | . | 120* | . | . | . | .
CCN1/C(=C/c2ccc3cc(C)ccc3[n+]2CC)Sc2ccccc21 | -3 | 0 | 98* | 68* | -7 | -11
O=S(=O)(Nc1nc2ccccc2nc1Cl)c1ccc2ccccc2c1 | 6 | . | -31 | 1 | 2 | 41*
OCCC1CN(Cc2cccc3c2OCO3)CCN1C1CCCC1 (stereo not drawn) | 0 | 0 | . | 2 | -2 | .
O=C(Nc1ccc(NC(=S)NC(=O)C(c2ccccc2)c2ccccc2)cc1)c1ccccc1 | . | . | . | 40* | . | .
CSc1cc(-c2ccccc2)n(Cc2ccccc2Cl)c(=O)c1C#N | 4 | . | -7 | 43* | 1 | -6
CCOC(=O)N/N=C/c1ccc(OCCSc2ccc(Cl)cc2)c(OC)c1 | 9.9* | -4 | -20 | 3 | -4 | 10
COC(=O)CCC(=O)NC(=S)Nc1ccc(S(=O)(=O)Nc2cc(OC)nc(OC)n2)cc1 | 1 | . | -50 | 3 | -1 | 3
COc1cc(/C=c2\sc3nc(-c4ccncc4)nn3c2=O)ccc1OC(C)=O | 1 | 2 | -39 | 5 | -1 | 33*
COc1ccccc1CNC(=O)c1c(N)n(CCCN2CCOCC2)c2nc3ccccc3nc12 | -1 | 1 | 20 | 2 | -4 | -17
O=C1N=c2ccccc2=C1c1c(O)n(-c2cccc(F)c2)[nH]c1=O | 4 | -1 | -6 | 2 | -4 | 33*
CCOC(=O)C1(Cc2cccc(OC)c2)CCN(Cc2cnc(C)s2)CC1 | -1 | -1 | . | 3 | -1 | .
CC1=CC(C)(C)N(C(=O)CN2C(=O)c3ccccc3C2=O)c2ccccc21 | 2 | 2 | -48 | 6 | -11 | 0
COc1cc(C2=NOC(C(=O)NCc3cccs3)C2)cc(OC)c1OC (stereo not drawn) | 1 | . | -9 | 27 | -5 | -8
NC(=S)NNC(=O)c1ccccc1 | 2 | -1 | -2 | 2 | 1 | -9
CCc1ccc(OCCCC(=O)NCc2ccco2)cc1 | 1 | 2 | . | 3 | 0 | .
Cc1nnc(SCCCN2C(=O)c3ccccc3C2=O)o1 | 1 | -7 | -23 | 6 | 4 | 8
c1ccc(-c2nc3c(ccc4ccccc43)[nH]2)nc1 | 0 | . | 72* | 7 | 1 | .
O=C(N=c1ccn(-c2nc3ccccc3nc2NS(=O)(=O)c2ccccc2)cc1)c1cccs1 | 8.5* | 0 | -47 | 5 | -6 | 5
c1ccc(Oc2c3ccccc3nc3ccccc23)cc1 | . | 1 | . | . | . | .
FC(F)Sc1ccc(NC(=S)NCc2ccccc2)cc1 | 1 | 0 | . | 4 | 1 | .
SMILES | RAM inhibit | b-catenin transl | BB579 growth dn | MT stabilizer | HMGR II inh | Yeast life ext
CCC(C(=O)OC)n1c(-c2ccccc2)nc2ccccc2c1=O (stereo not drawn) | 0 | 0 | . | 1 | 12* | .
O=S(=O)(/N=C/c1c(O)ccc2ccccc12)c1cccs1 | -1 | . | -20 | 2 | -2 | 30*
Cc1ccccc1OCCn1nc(C(=O)O)c2ccccc2c1=O | 1 | -1 | -6 | 3 | -6 | -13
CCc1ccc(NC(=O)C(=O)NCCN2CCN(S(C)(=O)=O)CC2)cc1 | 1 | 0 | . | 5 | 11* | .
Cc1c(Cc2ccccc2)sc(NC(=O)/C=C/c2cccc3ccccc23)c1C(N)=O | 9.8* | 1 | -36 | 18* | -3 | 5
O/N=C/c1ccc2ccccc2c1 | 0 | 0 | . | 5 | -2 | .
O=C(Nc1ccc2oc(-c3ccncc3)nc2c1)c1c(F)c(F)c(F)c(F)c1F | 6 | . | -83 | 3 | 2 | 1
O=C(Nc1cc(=O)[nH]c(=O)[nH]1)c1cccc(Br)c1 | 2 | 2 | . | 25* | 6 | .
